Screens as filed in PubChem BioAssay.
In the library only some 2% were active in any assay of this set; here they are far more common.
STEP inh: STEP phosphatase inhibitors, primary screen, biochemical, fluorescence intensity, uHTS; recombinant STEP, OMFP fluorogenic substrate; inhibition, % at 20 µM; 0.25% of 360,000 active;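 active = inhibition at 20 µM, scaled per plate between control wells, above about 37%, limit read from the data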
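System: STEP phosphatase, cell-free reaction; Buffer or medium: Bis-Tris pH 6.0 buffer with DTT, detergent; Incubation: 20 min at room temperature, dark; Measured by: fluorescence, 480/540 nm.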
Rpn11 inh: Rpn11 (PSMD14) deubiquitinase inhibitors, primary screen, biochemical, fluorescence polarization, uHTS; 0.59% of 360,000 active; AID 588493, 2011; human 26S proteasome, Ub4-pepOG fluorescence polarization; 20S core pre-blocked with epoxomicin; inhibition, % at 20 µM;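 active = inhibition at 20 µM, scaled to each plate's controls, above about 33%, limit read from the data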
Target sequence (O00487 whole entry, looked up): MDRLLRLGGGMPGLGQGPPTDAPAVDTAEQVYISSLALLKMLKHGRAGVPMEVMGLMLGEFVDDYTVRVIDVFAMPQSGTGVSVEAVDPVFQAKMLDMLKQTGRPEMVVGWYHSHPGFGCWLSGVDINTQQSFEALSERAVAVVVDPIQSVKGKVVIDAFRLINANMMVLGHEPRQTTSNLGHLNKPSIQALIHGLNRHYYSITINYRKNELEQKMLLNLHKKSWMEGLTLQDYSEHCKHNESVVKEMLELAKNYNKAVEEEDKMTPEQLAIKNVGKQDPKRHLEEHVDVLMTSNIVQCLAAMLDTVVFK
LMPTP block: LMPTP phosphatase inhibitors, primary screen, biochemical, fluorescence intensity, uHTS; Low molecular weight phosphotyrosine protein phosphatase (Homo sapiens), P24666; recombinant LMPTP-A, OMFP fluorogenic substrate; inhibition, % at 20 µM; 0.22% of 360,000 active;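 active = compounds that cut the enzyme signal by at least half of the control window in the single-dose screen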
Target sequence (P24666 whole entry, looked up): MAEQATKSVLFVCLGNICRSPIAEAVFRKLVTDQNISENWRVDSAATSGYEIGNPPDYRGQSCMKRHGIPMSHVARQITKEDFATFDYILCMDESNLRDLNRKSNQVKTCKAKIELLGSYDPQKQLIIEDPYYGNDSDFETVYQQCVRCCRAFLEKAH
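Test system: LMPTP-A, protein tyrosine phosphatase of low molecular weight; Input: 0.625 nM enzyme; Incubation: 50 min dark incubation at room temperature; Signal: endpoint fluorescence intensity from OMFP dephosphorylation; Read-out basis: % inhibition versus control wells.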
DNMT1 block: human DNMT1 methyltransferase inhibitors, primary screen, biochemical, molecular beacon, fluorescence, HinP1I cleavage, uHTS; inhibition (reported as % activation of signal), % at 10 µM; 0.83% of 360,000 active; DNA (cytosine-5)-methyltransferase 1 (Homo sapiens), P26358; in the data active = inhibition above about 50%
Scp1 inh: Scp-1 phosphatase inhibitors, primary screen, biochemical, colorimetric, uHTS; Recombinant Scp1, phosphopeptide, malachite green phosphate absorbance; inhibition, % at 20 µM; 0.88% of 340,000 active; AID 493091, 2011;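 active = inhibition above about 50% at 20 µM, limit read from the data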
Target sequence (Q9GZU7 76-261 limits assumed): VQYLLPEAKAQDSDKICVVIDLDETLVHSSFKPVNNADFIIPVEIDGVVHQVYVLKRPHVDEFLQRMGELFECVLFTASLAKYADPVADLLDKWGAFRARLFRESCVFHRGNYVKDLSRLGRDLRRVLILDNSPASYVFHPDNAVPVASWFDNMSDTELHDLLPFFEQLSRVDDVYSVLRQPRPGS
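Material: truncated SCP-1 phosphatase (76-261aa) / Buffer or medium: 50 mM Tris acetate pH 5.5, 0.005% Tween-20, 10 mM MgCl2 / Compound dosing: one concentration, 20 µM, with 1.0% DMSO / Incubation: 45 min room-temperature reaction, 5 min colour, 30 min stabiliser / Detection: colorimetric free-phosphate detection, absorbance 630 nm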
DNMT1 interf DR: spectral interference with molecular beacon fluorescence, dose response, artefact control for DNMT1 inhibitor project, biochemical, fluorescent molecular beacon; spectral interference counter-screen; shares compounds with DNMT1 block; 200 tested, under 10 active; IC50, µM; call rule not given here
DNMT1 inh conf: DNMT1 methyltransferase inhibitor retest, confirmation, biochemical, molecular beacon, fluorescence, single concentration; shares compounds with DNMT1 block; DNMT1 molecular beacon HinP1I cleavage; inhibition, % at 10 µM; 8% of 2,300 active;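 active = average inhibition of at least 30% in the single-concentration confirmation test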
Beacon interf: shows spectral interference in the DNMT1 beacon assay; activation (fluorescence interference), % at 10 µM; DNMT1 molecular beacon spectral interference counterscreen, fluorescence 485/520; 1% of 2,300 active; shares compounds with DNMT1 block; AID 602387;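 active = activation of at least 30% at 10 µM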;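 also: DNMT1 catalytic domain with a HinP1I cleavage step and a FAM/dabcyl DNA beacon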
Large screens that a line does not name were inactive (follow-up assays come after a bar, where shown).

CC(=O)Nc1ccc(NC(=O)C2CCCN2C(=O)NCc2ccccc2)cc1 (stereo unspecified)	DNMT1 block 88 | DNMT1 inh conf inactive | Beacon interf inactive
CC[N+]1(C)CCC(=C2c3ccccc3CC(=O)c3sccc32)CC1 (stereo unspecified)	none
COc1ccc(NC(=O)CN(C)C(=O)c2cccc(-n3cccc3)c2)cc1	DNMT1 block 83 (no result: Scp1 inh) | DNMT1 inh conf inactive | Beacon interf inactive
COCC(=O)N1C[C@@H](C)[C@@H](OC)CN(C)C(=O)c2ccc(NC(=O)c3cnccn3)cc2OC[C@H]1C	none (no result: STEP inh, Rpn11 inh, DNMT1 block, Scp1 inh)
CC(C)C[C@@H]1COc2cc(N3CCSCC3)ccc2S(=O)(=O)N1	none (no result: STEP inh, Rpn11 inh, DNMT1 block, Scp1 inh)
Cc1coc2c(C)c3oc(=O)c(CC(=O)N[C@@H](CC(C)C)C(=O)O)c(C)c3cc12	none
CSCCC(NC(=O)COc1ccccc1)C(=O)N(C)Cc1c(F)cccc1Cl (stereo unspecified)	DNMT1 block 83 (no result: Scp1 inh) | DNMT1 inh conf inactive | Beacon interf inactive
Cc1ccc(-n2cc3c(-c4cccc(Br)c4)nnc(C)c3n2)cc1	DNMT1 block 64 (not shown: Rpn11 inh) | DNMT1 inh conf inactive | Beacon interf inactive
O=C(CC1Sc2ccccc2NC1=O)NCc1ccccc1 (stereo unspecified)	none
CC(C)NC(=O)C1Cc2c(-c3ccc(Cl)cc3)ccnc2O1 (stereo unspecified)	none (no result: Scp1 inh)
Cn1cccc1CC(=O)NNC(=S)NC(=O)c1ccccc1Br	none
Cc1ccc(Oc2ccc(NS(=O)(=O)c3cccc(C(=O)O)c3)cc2)cc1	none
Cc1ccc(OCC(=O)Nc2nnc(S(=O)(=O)N3CCC(C)CC3)s2)cc1	DNMT1 block 58 | DNMT1 inh conf inactive | Beacon interf inactive
Cc1cc(C(=O)CN2C(=O)C(=O)N(CC(C)C)C2=O)c(C)n1-c1ccccc1F	none
COc1ccccc1/C=C1\SC(=S)N(CCC(=O)Nc2ccc(C(=O)O)c(O)c2)C1=O	none
Cc1ccc(-c2cc(-c3ccccc3O)nc(N/N=C/c3cccnc3)n2)cc1	DNMT1 block 52 | DNMT1 inh conf inactive | Beacon interf inactive
Cc1c(C)c2cc(Cl)c(OCC(=O)Nc3ccccn3)cc2oc1=O	DNMT1 block 65 (no result: Scp1 inh) | DNMT1 inh conf inactive | Beacon interf inactive
O=[N+]([O-])c1ccc(N2CCN(CC3CCCCC3)CC2)cc1	none
CCC(O)CNC(=O)NC(=C(Cl)Cl)c1ccc(C)c(F)c1 (stereo unspecified)	none
O=C(O)c1cccc(-n2cccc2/C=C2\NC(=O)N(Cc3ccc(F)cc3)C2=O)c1	DNMT1 block 107 | DNMT1 inh conf inactive | Beacon interf inactive
O=C(CN(C(=O)CNC(=O)c1ccco1)c1cccc(F)c1)NC1CCCCC1	none
COc1ccccc1CNC(=O)/C=C/c1ccc(Br)o1	DNMT1 block 91 | DNMT1 inh conf inactive | Beacon interf inactive
O=S(=O)(NCc1ccccc1)c1cccc2nsnc12	DNMT1 block 85 | DNMT1 inh conf inactive | Beacon interf inactive
CC(C)c1nc(SCC(=O)Nc2c[nH]c(=O)[nH]c2=O)c2cnn(-c3ccccc3)c2n1	DNMT1 block 53 | DNMT1 inh conf inactive | Beacon interf inactive
O=C(CC1Oc2ccccc2NC1=O)NC1CC1 (stereo unspecified)	DNMT1 block 97 (no result: Scp1 inh) | DNMT1 inh conf inactive | Beacon interf inactive
Cc1ccc(/C=C2\SC(=O)N(CCNC(=O)C3CSC4(C)CCC(=O)N34)C2=O)cc1 (stereo unspecified)	none
COc1ccc(Cc2c(-c3ccco3)nc3ccc(Cl)cn23)c(C)c1	DNMT1 block 84 (no result: Scp1 inh) | DNMT1 inh conf inactive | Beacon interf inactive
C[C@H](CO)N1C[C@H](C)[C@@H](CN(C)Cc2ccccn2)Oc2ncc(-c3ccccc3)cc2C1=O	none (no result: Scp1 inh)
O=C(NNC(=O)c1ccc(Br)s1)c1csc(N2CCOCC2)n1	none
CCc1nc(Nc2ccc(OC)c(OC)c2)c2nnn(Cc3ccccc3Cl)c2n1	DNMT1 block 105 | DNMT1 inh conf inactive | Beacon interf inactive
CCc1ccc(C(=O)NNC(=O)c2cccc(S(=O)(=O)N3CCN(C)CC3)c2)cc1	none
Cn1c(-c2cccc(OCc3ccccc3)c2)nc2c1c(=O)[nH]c(=O)n2Cc1ccccc1	DNMT1 block 57 | DNMT1 inh conf inactive | Beacon interf inactive
Cc1noc(C)c1COc1ccc(C(=O)OCC(=O)Nc2ccc(S(N)(=O)=O)cc2)cc1	none
CC1(C(=O)NS(=O)(=O)C2CC2)CCCN(C(=O)c2cccc(Cl)c2)C1 (stereo unspecified)	DNMT1 block 65 (no result: Scp1 inh) | DNMT1 inh conf inactive | Beacon interf inactive
CCOC(=O)c1nn(-c2ccc(F)cc2)c(=O)cc1OCC(=O)Nc1ccc(OCC)cc1	DNMT1 block 69 | DNMT1 interf DR inactive | DNMT1 inh conf 80 | Beacon interf inactive
CCC(C(=O)NCc1ccccc1)n1c(CSCCOc2ccccc2)nc2ccccc21 (stereo unspecified)	none (no result: STEP inh, Rpn11 inh, DNMT1 block, Scp1 inh)
Cc1nn(-c2ccccc2)c(C)c1/C=N/n1c(-c2ccc(Cl)cc2)n[nH]c1=S	DNMT1 block 57 | DNMT1 inh conf inactive | Beacon interf inactive
CC(=O)N=c1c(C#N)cc2c(=O)n3ccccc3nc2n1CCCOC(C)C	none
CCCCn1c(=NC(C)=O)c(C#N)cc2c(=O)n3cccc(C)c3nc21	DNMT1 block 64 | DNMT1 inh conf inactive | Beacon interf inactive
CCOc1ccccc1NC(=O)[C@@H](NC(=O)c1ccccc1F)C(C)C	none
Cc1cc(C(=O)Nc2cc(C)on2)on1	DNMT1 block 81 | DNMT1 inh conf inactive | Beacon interf inactive
O=S(=O)(Cc1noc(-c2ccc(Cl)cc2)n1)Cc1ccco1	DNMT1 block 83 | DNMT1 inh conf inactive | Beacon interf inactive
COc1ccccc1-c1ccc([C@@H]2C[C@H]3[C@H](CON3C)CN2C(=O)c2ccc(-c3ccccc3)cc2)cc1	none (no result: Scp1 inh)
O=C(CN1C(=O)c2ccccc2C1=O)NC(Cc1ccccc1)C(=O)O (stereo unspecified)	none
CCOC(=O)c1c(C)[nH]c(C(=O)OCC(=O)Nc2cc(C)c(Cl)cc2OC)c1C	DNMT1 block 60 | DNMT1 inh conf inactive | Beacon interf inactive
CCOC(=O)c1cn(-c2nc(-c3ccc(Cl)c(Cl)c3)cs2)c2c(F)c(N3CCOCC3)c(F)cc2c1=O	DNMT1 block 58 | DNMT1 inh conf inactive | Beacon interf inactive
